According to article PMC9008867 (Therapeutic Advances in Medical Oncology, 2022):

Assays:
[1] = tested on: Asian patients with advanced or metastatic malignancies; assay: Adverse events; assay type: in vivo, human; conditions: Schedule 2; patients n (%)
Method in brief: (§1)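 Test compound given orally by schedule. Schedule 1: Mon/Thu, 28-day cycle. Schedule 2: Mondays weekly, 28-day cycle. Schedule 3: Mon/Wed for 2 of 3 weeks, 21-day cycle. Schedule 4: Mon/Wed/Fri, 28-day cycle. All patients received anorexia/nausea prophylaxis. AEs were recorded up to 30 days after the last dose and graded every 2 weeks for cycles 1–2, then every 4 weeks.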

[2] = tested on: Asian patients with advanced or metastatic malignancies; assay: Adverse events; assay type: in vivo, human; conditions: Schedule 3; patients n (%)
Method in brief: as §1

[3] = tested on: Asian patients with advanced or metastatic malignancies; assay: Adverse events; assay type: in vivo, human; conditions: Schedule 4; patients n (%)
Method in brief: as §1

tumour biopsies = assay: Immunohistochemistry of paired pretreatment and ontreatment tumour biopsies; assay type: in vivo, human
Method in brief: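 Paired pretreatment and on-treatment tumour biopsies came from six consenting dose-escalation patients. IHC covered […], Ki67 for proliferation, and ApopTag and cleaved caspase 3 for apoptosis.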

colorectal cancer = assay: Exploratory PFS subgroup analysis in advanced colorectal cancer patients; assay type: in vivo, human
[4] = tested on: metastatic triple-negative breast cancer; conditions: 10 heavily pretreated patients; cited from earlier work
[5] = after 6 weeks of treatment vs baseline, lymphoma, thymoma, colorectal carcinoma

O=C(/C=C\n1cnc(-c2cc(C(F)(F)F)cc(C(F)(F)F)c2)n1)NNc1cnccn1 [selinexor]
Abdominal discomfort, Any grade [1]: 4 (23.52) %
Abdominal discomfort, G1/G2 [1]: 4 (23.52) %
Anaemia, Any grade [1]: 6 (35.29) %
Anorexia, Any grade [1]: 10 (58.8) %
Back pain, Any grade [1]: 1 (5.88) %
Constipation, Any grade [1]: 1 (5.88) %
Diarrhoea, Any grade [1]: 3 (17.64) %
Edema, Any grade [1]: 1 (5.88) %
Fatigue, Any grade [1]: 14 (82.35) %
Hypokalaemia, Any grade [1]: 2 (11.76) %
Hypomagnesemia, Any grade [1]: 5 (29.41) %
Hyponatremia, Any grade [1]: 11 (64.70) %
Hypophosphatemia, Any grade [1]: 3 (17.64) %
Hypotension, Any grade [1]: 1 (5.88) %
Intention tremor, Any grade [1]: 1 (5.88) %
Mucositis, Any grade [1]: 1 (5.88) %
Nausea, Any grade [1]: 11 (64.70) %
Neutropenia, Any grade [1]: 2 (11.76) %
Palpitation, Any grade [1]: 1 (5.88) %
Pneumonitis, Any grade [1]: 1 (5.88) %
Raised amylase/lipase, Any grade [1]: 1 (5.88) %
Raised amylase/lipase, G1/G2 [1]: 1 (5.88) %
Thrombocytopenia, Any grade [1]: 6 (35.29) %
Vomiting, Any grade [1]: 7 (41.17) %
Weight loss, Any grade [1]: 5 (29.41) %
Abdominal discomfort, Any grade [2]: 3 (20) %
Abdominal discomfort, G1/G2 [2]: 3 (20) %
Anaemia, Any grade [2]: 3 (20) %
Anorexia, Any grade [2]: 11 (73.33) %
Conjunctivitis, Any grade [2]: 1 (6.66) %
Constipation, Any grade [2]: 1 (6.66) %
Dehydration, Any grade [2]: 2 (13.33) %
Diarrhoea, Any grade [2]: 5 (33.33) %
Dry skin, Any grade [2]: 1 (6.66) %
Dysgeusia, Any grade [2]: 2 (13.33) %
Edema, Any grade [2]: 1 (6.66) %
Fatigue, Any grade [2]: 13 (86.66) %
Giddiness, Any grade [2]: 2 (13.33) %
Hypocalcaemia, Any grade [2]: 1 (6.66) %
Hypokalaemia, Any grade [2]: 4 (26.66) %
Hypomagnesemia, Any grade [2]: 6 (40) %
Hyponatremia, Any grade [2]: 13 (86.66) %
Hypophosphatemia, Any grade [2]: 6 (40) %
Increased flatulence, Any grade [2]: 1 (6.66) %
Increased flatulence, G1/G2 [2]: 1 (6.66) %
Lethargy, Any grade [2]: 1 (6.66) %
Nausea, Any grade [2]: 4 (26.66) %
Thrombocytopenia, Any grade [2]: 4 (26.66) %
Vomiting, Any grade [2]: 5 (33.33) %
Weight loss, Any grade [2]: 4 (26.66) %
Abdominal discomfort, Any grade [3]: 2 (18.18) %
Abdominal discomfort, G1/G2 [3]: 2 (18.18) %
Anaemia, Any grade [3]: 3 (27.27) %
Anorexia, Any grade [3]: 5 (45.45) %
Cataract, Any grade [3]: 1 (9.09) %
Diarrhoea, Any grade [3]: 4 (36.36) %
Dysgeusia, Any grade [3]: 2 (18.18) %
Dyspnoea/Shortness of breath, Any grade [3]: 3 (27.27) %
Dyspnoea/Shortness of breath, G1/G2 [3]: 2 (18.18) %
Dyspnoea/Shortness of breath, G3/G4 [3]: 1 (9.09) %
Fatigue, Any grade [3]: 11 (100) %
Hypocalcaemia, Any grade [3]: 1 (9.09) %
Hypokalaemia, Any grade [3]: 1 (9.09) %
Hypomagnesemia, Any grade [3]: 3 (27.27) %
Hyponatremia, Any grade [3]: 10 (90.90) %
Hypophosphatemia, Any grade [3]: 1 (9.09) %
Nausea, Any grade [3]: 2 (18.18) %
Neutropenia, Any grade [3]: 1 (9.09) %
Thrombocytopenia, Any grade [3]: 6 (54.54) %
Vomiting, Any grade [3]: 2 (18.18) %
Weight loss, Any grade [3]: 3 (27.27) %
apoptosis in tumour samples (IHC) (tumour biopsies; [5]): increase
proliferation in tumour samples (IHC) (tumour biopsies; [5]): marked decrease
XPO1 cargo protein p53 localization in tumour sections (tumour biopsies; patient with NSCLC): nuclear accumulation
HR for PFS (colorectal cancer; RAS/PIK3CA pathway mutation vs wild-type, p = 0.09, log-rank): 0.58 (0.25–1.32)
median PFS (colorectal cancer; colorectal cancer patients with a RAS/PIK3CA pathway mutation): 86 days
median PFS (colorectal cancer; colorectal cancer patients, RAS/PIK3CA wild-type): 50 days
PFS (colorectal cancer; one heavily pretreated colorectal cancer patient with BRAF V600E somatic mutation): 129 days
objective responses [4]: did not result in any objective responses
